Screening data as filed in PubChem.
CHOP inh = inhibitors of CHOP induction in ER stress response; CHO-K1 CHOP-promoter luciferase, tunicamycin-induced, 15-18 h; inhibition, % at 10 µM; 220,000 compounds, 3.8% hits;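 active = compounds that reduced the stress-induced luciferase reporter signal by more than about 70% of percent inhibition, limit read from the data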;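 note: 0% = tunicamycin plus vehicle and 100% = wells without tunicamycin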
Dynein transport = blocks dynein driven cargo transport along microtubules; z-score, hits read low; 220,000 compounds, 0.47% hits; 3617.4 mouse cells, GR-EGFP nuclear translocation imaging; test concentration mostly 20 µM; stimulated with dexamethasone, 1 µM; hits give low values;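 active = plate z-score of nuclear minus cytoplasmic receptor signal below a set negative limit, without overly bright fluorescence or cell loss, cut at about -3.5 in these data, passing the limit was not always enough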;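 note: z-score of nuclear minus cytoplasmic ring GR-EGFP intensity difference per well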
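Buffer or medium: tet-free, stripped-serum medium; reagent: dexamethasone at 1.0 µM final, 30 min; incubation: 48 h induction, 1 h compound, 30 min dex at 37 °C; measured by: formaldehyde fixation, Hoechst nuclear stain, 10x automated fluorescence imaging; read-out: nuclear-to-cytoplasmic GR-EGFP distribution per well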
UPR XBP1 act = adaptive UPR (XBP1) activation. CHO-XBP1 luciferase reporter, IRE1-XBP1 UPR activation, luminescence; percent of tunicamycin response, DMSO as zero. activation, % at 20 µM. 330,000 compounds, 0.33% hits;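 active = versus positive control, 20 µM dose yields 30% or more activation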;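 note: 100% = tunicamycin at 10 µg/mL and 0% = DMSO only wells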
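Assay system: IRE1-XBP1 luciferase reporter CHO line. Input: 1000 cells/well. Buffer or medium: F12 with 10% serum. Doses: 20 µM, 1% DMSO. Times: overnight seeding at 37 °C, 6 h compound treatment at 37 °C. Technique: Steady-Glo luciferase glow luminescence, 10 min after reagent addition.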
CHOP UPR activ = activators of apoptotic arm of unfolded protein response (CHOP). CHO-CHOP luciferase reporter, UPR activation, luminescence; percent of tunicamycin response over DMSO baseline. activation, % at 10 µM. 330,000 compounds, 0.34% hits. AID 449763;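 active = at 10 µM dose, activation of 40% or more, normalized to positive control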;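 note: 100% = tunicamycin at 10 µg/mL and 0% = DMSO alone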
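System: CHO-CHOP luciferase reporter cell line | Buffer or medium: F12 medium containing 10% fetal bovine serum | Doses: One dose, 10 µM in 0.5% DMSO | Times: 6 h compound exposure at 37 °C after overnight seeding | Signal: Luciferase luminescence | Read-out: % activation vs tunicamycin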
Lmaj promast = Leishmania major promastigote growth inhibition; Leishmania major promastigotes, resazurin fluorescence viability; inhibition, % at 10 µM; 200,000 compounds, 9% hits; in the data active = inhibition above about 50%;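 note: promastigotes grown with compound for 44 hours at 28 °C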
T cruzi inh = T. cruzi replication inhibition. 300,000 compounds, 1.4% hits. inhibition, % (concentration not given with the values). AID 1885. T. cruzi beta-gal in NIH3T3, luminescence, 90 h;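 active = mean inhibition across valid replicates above about 55%, limit read from the data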;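 note: signal also drops with host cell toxicity which is not excluded here; 0% = plate median of DMSO wells and 100% = zero luminescence signal; higher percent means less beta-gal luminescence so fewer parasites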
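System: mouse NIH/3T3 fibroblasts infected with β-gal-expressing T. cruzi Tulahuen C4 / Input: NIH/3T3 cells, 5,000 per well / Buffer or medium: Low-serum DMEM with 2% FBS / Probe or stimulus: 5000 reporter trypomastigotes per well / Schedule: ≥90 h infection period, 3 h prior cell attachment / Measured by: GalScreen luminescence, 60 min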
Numbers without * were called inactive; nt = no result given. The entries come from a sample that favours hits as a whole.

SMILES | CHOP inh | Dynein transport | UPR XBP1 act | CHOP UPR activ | Lmaj promast | T cruzi inh
CCCOC(=O)c1cc(-c2ccc(C=O)o2)ccc1Cl | 16.4 | 0.881 | -1.6 | 2.0 | 63.9* | -21.8
Cc1ccc(N(CC(=O)NCC2CCCO2)C(=O)CCC(=O)Nc2nccs2)cc1 (configuration not stated) | nt | nt | 0.4 | -0.1 | nt | -3.8
CC1CN(CC(=O)Nc2nc3ccccc3s2)CC(C)O1 (configuration not stated) | nt | nt | -0.9 | 0.4 | nt | -10.5
COc1ccc(C(=O)NC(=S)Nc2ccc([N+](=O)[O-])cc2C)cc1OC | 79.2* | -0.179 | -1.3 | -0.9 | -4.7 | 15.9
CCCc1ccc(-c2cc(C(=O)Nc3ccc([N+](=O)[O-])cn3)c3ccccc3n2)cc1 | 38.2 | -0.532 | 2.9 | 3.9 | 75.7* | 51.9
COc1ccc(C(=O)Nc2cccc(NC(=O)c3cccs3)c2)cc1OC | nt | nt | -3.0 | 0.9 | nt | -2.2
CCOC(=O)N1CCC(N2CCN(c3cc(C)ccc3C)CC2)CC1 | 25.3 | -0.146 | -0.2 | -2.0 | 94.8* | 5.4
CCc1noc(C)c1C(=O)N(C)CC(=O)Nc1ccc(F)c(F)c1F | nt | nt | 1.0 | 0.9 | nt | -2.0
O=C(COC(=O)C12CC3CC(CC(C3)C1)C2)NCCc1ccccc1 | 77.0* | 0.77 | -3.4 | 1.0 | -6.2 | -4.0
C=CCn1c(SCc2csc(-c3ccc(C)cc3)n2)nnc1-c1ccccc1OC | 32.0 | -0.655 | -3.3 | 1.9 | 99.6* | 45.5
CCOc1cccc(OCCOCCN(C)Cc2ccccc2)c1 | 10.7 | -0.589 | -0.6 | -0.6 | 79.5* | 16.0
CC1CCN(CCCCOc2ccc(Cl)cc2)CC1 | nt | nt | -2.0 | 0.0 | nt | -13.3
Cc1ccc(S(=O)(=O)N2CCN(C(C)C(=O)Nc3ccccc3-c3ccccc3)CC2)cc1 (configuration not stated) | 24.2 | -0.427 | -0.4 | 1.5 | 93.6* | 20.8
Cc1ccc(-n2c(-c3ccc(Cl)cc3)c[n+]3c2CCC3)cc1 | 12.2 | -0.757 | 3.7 | 0.4 | nt | 31.0
COc1ccc2c(c1)nc(N)n2Cc1ccccc1 | -28.1 | -0.376 | -1.1 | 0.1 | 63.6* | 5.8
CNc1ccccc1C(C)(C)c1cc(-c2cccc([N+](=O)[O-])c2)no1 | 42.0 | 0.0366 | -2.7 | -1.4 | 16.4 | 25.9
CCOc1ccc(NC(=O)CN(C)S(=O)(=O)c2cccc3cccnc23)cc1 | nt | nt | -3.0 | -1.1 | nt | -3.1
COc1ccc(CNS(=O)(=O)c2cc(CN3C(=O)c4cccnc4C3=O)ccc2OC)cc1 | nt | nt | -3.5 | 1.2 | nt | -17.7
Cc1ccc(NC(=O)Nc2ccc(F)cc2F)c(OC(F)F)c1 | -0.3 | -0.122 | 1.0 | -1.6 | -0.2 | 3.3
CCN(CC)C(=O)CSc1nc(-c2ccccc2)ccc1C#N | 13.7 | 1.09 | -2.8 | -1.5 | 2.7 | 7.1
COc1ccc(/C=C(\C#N)C(=O)OCC(=O)Nc2ccc(C(C)(C)C)cc2)cc1 | 27.0 | 1.92 | -0.6 | 2.8 | -5.7 | 13.1
O=C(/C=C/c1ccccc1[N+](=O)[O-])N1CCCCC1 | 11.2 | -0.497 | 0.8 | -0.5 | 5.7 | -3.7
c1ccc(N/N=C2\CCCc3ccccc32)nc1 | 20.6 | 0.66 | 1.8 | 1.2 | 17.8 | 8.1
Cc1cccc(N2CCN(CCNC(=O)c3cc4c(s3)CS(=O)(=O)C4)CC2)c1C | 2.5 | 0.347 | -3.0 | 0.4 | 98.6* | 22.9
Cc1cc(NC(=O)c2cccs2)n(-c2nc3ccccc3[nH]2)n1 | -32.7 | -0.608 | 22.9 | 4.8 | 4.0 | 58.0*
SMILES | CHOP inh | Dynein transport | UPR XBP1 act | CHOP UPR activ | Lmaj promast | T cruzi inh
CN(C)C(=O)c1cc(C(=O)c2ccc(C(F)(F)F)cc2)c[nH]1 | nt | nt | 5.5 | 4.7 | nt | -14.9
COc1ccc(N2CCN(C(CNC(=O)C(=O)NCCC3=CCCCC3)c3ccco3)CC2)cc1 (configuration not stated) | 87.0* | -0.785 | 20.7 | 1.5 | 86.2* | 15.9
CCNc1nc(N)nc(-c2cc(Cl)ccc2O)n1 | 70.0 | 0.0733 | -1.3 | 4.7 | 17.5 | -21.1
CC(C)C(C)NC(=O)CSc1nnc(-c2c[nH]c3ccccc23)o1 (configuration not stated) | 13.0 | 0.408 | -2.4 | 4.0 | -2.2 | -3.9
Oc1ccc(Cl)cc1-c1cc(-c2ccco2)[nH]n1 | 44.5 | 0.755 | 2.8 | 2.7 | 90.3* | -8.7
CCOC(=O)C1=C(O)C(=O)NC(c2ccccc2)=C(OCC)C1 | 94.7* | -0.271 | 0.6 | 3.5 | -7.1 | -11.1
